Experimental data taken from ChEMBL document CHEMBL1127075, “Structural modification of 5-aryl-2,3-dihydroimidazo[2,1-a]isoquinoline platelet activating factor receptor antagonists” (J Med Chem, 1993).

Experiments:
[1] = biological target: Platelet-activating factor receptor (Homo sapiens, UniProt P25105); test: In vitro PAF antagonistic activity by determining [3H]PAF binding to the PAF-receptor of human platelets
Method in brief: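 Human platelets incubated with [3H]PAF; free ligand removed by centrifugation, bound radioactivity counted 1 min by liquid scintillation. Specific binding = total minus nonspecific binding (0.37 mM unlabeled PAF).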

[2] = tested on: Cavia porcellus; test: In vivo PAF induced hemoconcentration tested in guinea pig; type: functional
Method in brief: (§1)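 Anesthetized guinea pigs, compound given po in H2O 2 h before iv PAF challenge (0.05 mg/kg); bronchoconstriction (Konzett-Rosler) and hemoconcentration measured. ED50 from dose-response curves, at least five doses, four to seven animals per dose.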

[3] = tested on: Cavia porcellus; test: In vivo PAF induced bronchoconstriction tested in guinea pig; type: functional; method in brief: as §1
[4] = tested on: Cavia porcellus; test: In vivo PAF induced bronchoconstriction tested in guinea pig at 20 mg/kg dose; type: functional
Method in brief: (§2)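 Anesthetized guinea pigs given compound po in H2O at 20 mg/kg, 2 h before iv PAF (0.05 mg/kg); percent inhibition of bronchoconstriction (Konzett-Rosler) or hemoconcentration, three to five animals.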

[5] = tested on: Cavia porcellus; test: In vivo PAF induced hemoconcentration tested in guinea pig at 20 mg/kg dose; type: functional; method in brief: as §2

Sequence of Platelet-activating factor receptor (P25105 whole entry): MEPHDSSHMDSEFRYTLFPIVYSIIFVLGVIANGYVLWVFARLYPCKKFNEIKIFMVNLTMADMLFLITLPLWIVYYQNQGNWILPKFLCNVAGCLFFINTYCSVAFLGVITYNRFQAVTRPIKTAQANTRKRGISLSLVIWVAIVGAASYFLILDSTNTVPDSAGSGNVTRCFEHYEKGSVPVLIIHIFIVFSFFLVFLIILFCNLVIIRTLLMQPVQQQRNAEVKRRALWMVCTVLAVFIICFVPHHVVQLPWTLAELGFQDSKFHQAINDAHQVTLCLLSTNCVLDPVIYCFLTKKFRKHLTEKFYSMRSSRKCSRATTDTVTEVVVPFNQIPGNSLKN

| Structure (SMILES) | IC50 [1] [nM] | ED50 [2] [mg/kg] | ED50 [3] [mg/kg] | inhibition in vivo at 20 mg/kg [4] [%] | inhibition in vivo at 20 mg/kg [5] [%] |
| --- | --- | --- | --- | --- | --- |
| COc1cc(CCc2ccc(C3=Cc4ccccc4C4=NC(C)CN34)cc2)cc(OC)c1OC (stereo unspecified) | 220 | 10 | 16 |  |  |
| COc1cc(CCc2ccc(-c3cc4ccccc4c4nccn34)cc2)cc(OC)c1OC | 89000 |  |  |  |  |
| COc1cc(CCc2ccc(C3=Cc4ccccc4C4=NC(C)(C)CN34)cc2)cc(OC)c1OC | 60 |  |  | 24 | 17.9 |
| COc1cc(CCc2ccc(C3=Cc4ccccc4C4=NCC(C)(C)CN34)cc2)cc(OC)c1OC | 500 |  |  | 17 | 23 |
| COc1cc(CCc2ccc(-c3cc4ccccc4c4nnc(C)n34)cc2)cc(OC)c1OC | 9500 |  |  |  |  |
| COc1cc(CCc2ccc(-c3cc4ccccc4c4nc(C)cn34)cc2)cc(OC)c1OC | 35000 |  |  |  |  |
| COc1cc(CCc2ccc(C3=Nc4ccccc4C4=NCCN34)cc2)cc(OC)c1OC | 1140 | 31.9 | 31.4 |  |  |
| COc1cc(CCc2ccc(C3=Cc4ccccc4C4=NCCCN34)cc2)cc(OC)c1OC | 40 | 3 | 4.7 |  |  |
| COc1cc(CCc2ccc(C3=Cc4ccsc4C4=NCCN34)cc2)cc(OC)c1OC | 10 | 1.1 | 0.8 |  |  |
| COc1cc(CCc2ccc(C3=Cc4ccccc4C4=NCCN34)cc2)cc(OC)c1OC |  | 5 | 4.2 |  |  |
| COc1cc(CCc2ccc(C3=Cc4oc(C)cc4C4=NCCN34)cc2)cc(OC)c1OC | 50 | 10 | > 10 |  |  |
